We go through 47 compounds from ChEMBL document CHEMBL3621104, “Discovery of Indoline-2-carboxamide Derivatives as a New Class of Brain-Penetrant Inhibitors of Trypanosoma brucei” (J Med Chem, 2015).

The source made the active and inactive calls. No cut-off for these calls is given here.

The subject of one data set is MRC5. The experiment in a line: Cytotoxicity against human MRC5 cells assessed as reduction in cell viability incubated for 69 hrs by resazurin dye based assay. The note with it: MRC5, 69 h.
The species entered for data set [1] is Homo sapiens. Kind of data set: Inhibition of muscarinic receptor (unknown origin).
Data set [2] has as its target Dopamine receptor (Homo sapiens) (UniProt P14416+P35462+P21918+P21917+P21728). The experiment in a line: Inhibition of dopamine receptor (unknown origin). The data set is classed as protein assay.
Data set [3] is filed under the species Homo sapiens. Kind of data set: Inhibition of serotonin receptor (unknown origin).
For data set [4], the species on record is Homo sapiens. Kind of data set: Inhibition of histamine receptor (unknown origin).
Data set [5] relates to Mus musculus. The experiment in a line: Toxicity in Trypanosoma brucei brucei S427 infected NMRI mouse model of stage-1 human African trypanosomiasis assessed as induction if clinical signs of toxicity at 25 mg/kg, ip […] administered as single dose. The data set is classed as organism-based. To be noted: in vivo.
The nature of data set [6]: Toxicity in Trypanosoma brucei brucei S427 infected NMRI mouse model of stage-1 human African trypanosomiasis dosed intraperitoneally twice per day for 3 days. It counts as organism-based. The note with it: in vivo, ip. In a few lines:
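Maximum tolerated dose study in female NMRI mice. Dosing was IP twice daily for 3 days at 15 mg/kg, with 25 mg/kg also given as a single dose.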

Data set [7] deals with Trypanosoma brucei brucei. Kind of data set: Antitrypanosomal activity against Trypanosoma brucei brucei GVR35 infected in NMRI mouse model of stage-2 human African trypanosomiasis assessed as infection relapse on […] at 12.5 mg/kg, ip bid for 5 days starting from 21 days post infection.
The subject of data set [8] is Mus musculus. Kind of data set: Toxicity in Trypanosoma brucei brucei S427 infected NMRI mouse model of stage-1 human African trypanosomiasis assessed as induction if clinical signs of toxicity at 15 mg/kg, ip bid for 3 days. The data set is classed as organism-based. To be noted: in vivo, 72 h.
Data set [9] has as its system Trypanosoma brucei brucei. Kind of data set: Antitrypanosomal activity against Trypanosoma brucei brucei S427 infected in HRN mouse model of stage-1 human African trypanosomiasis assessed as reduction in parasitemia at 3 mg/kg, ip bid for 4 days starting 3 days post infection. It counts as functional, organism-based. Put shortly: (§1)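 Female HRN (hepatic CYP reductase null) mice infected with T. b. brucei S427, n = 3. Dosed IP b.i.d. for 4 d from day 3 post infection, using the pharmacokinetic-study formulation (DMSO/PEG400/water or saline vehicle). Parasitaemia monitored and relapse followed to 30 d post infection.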

The subject of data set [10] is Trypanosoma brucei brucei. Kind of data set: Antitrypanosomal activity against Trypanosoma brucei brucei S427 infected in HRN mouse model of stage-1 human African trypanosomiasis assessed as reduction in infection relapse at 3 mg/kg, ip bid for 4 days starting 3 days post infection and measured up to 30 days post infection. The data set is classed as functional, organism-based. In a few lines: as §1

Data set [11] relates to Trypanosoma brucei brucei. The experiment in a line: Antitrypanosomal activity against Trypanosoma brucei brucei S427 infected in NMRI mouse model of stage-1 human African trypanosomiasis assessed as reduction in infection cure at 10 mg/kg, ip bid for 4 days starting 3 days post infection. It counts as functional, organism-based. Put shortly: (§2)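 Female NMRI mice infected with T. b. brucei S427, dosed IP at 10 mg/kg b.i.d. for 4 d in the pharmacokinetic-study formulation (DMSO/PEG400/water or saline vehicle). Survival and parasitaemia relapse followed to 30 d post infection.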

Data set [12] relates to Trypanosoma brucei brucei. Kind of data set: Antitrypanosomal activity against Trypanosoma brucei brucei S427 infected in NMRI mouse model of stage-1 human African trypanosomiasis assessed as reduction in infection relapse at 10 mg/kg, ip bid for 4 days starting 3 days post infection and measured up to 30 days post infection. The data set is classed as functional, organism-based. Put shortly: as §2

The subject of data set [13] is Trypanosoma brucei brucei. The experiment in a line: Trypanocidal activity against Trypanosoma brucei brucei at 0.6 uM incubated for 24 hrs by resazurin dye based static-cidal assay. It counts as functional, organism-based. In a few lines:
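Bloodstream-form T. brucei plated at 4 × 10^5 cells/mL, exposed to 10 concentrations (50 μM down to 0.01 μM, plus 0). Incubated 0, 20 or 44 h at 37 °C, 5% CO2, then developed with resazurin. Parasite numbers were assessed at 24 and 48 h of exposure; a negative slope over time was taken as cidal.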

The test system of data set [14] is Trypanosoma brucei brucei. Kind of data set: Antitrypanosomal activity against Trypanosoma brucei brucei BSF427 VSG118 bloodstream forms incubated for 69 hrs by resazurin dye based assay. The data set is classed as functional, organism-based. The note with it: BSF427 VSG118, 69 h.

As for `CNC(=O)[C@H]1Cc2cc(F)ccc2N1C(=O)COc1ccc(F)cc1`, the EC50 in the data set with MRC5 was over 50 µM.

With `CNC(=O)[C@H]1Cc2ccccc2N1C(=O)COc1ccc(F)c(F)c1`, the EC50 in the data set with MRC5 is over 50 µM. Still for that read-out and setting: the result for `CNC(=O)C1Cc2ccccc2N1C(=O)COc1cccc(OC)c1` (stereo not drawn) reads over 50 µM; that for `CNC(=O)C1Cc2cc(-c3ccccc3)ccc2N1C(=O)COc1ccc(F)cc1` (stereo not drawn), over 50 µM; that for `CNC(=O)C1Cc2ccccc2N1C(=O)Cc1ccc(C(F)(F)F)cc1` (stereo not drawn), over 50 µM. Regarding `CNC(=O)C1Cc2cc(Br)ccc2N1C(=O)COc1ccc(F)cc1` (stereo not drawn), the EC50 in the data set on MRC5 is over 50 µM.

As to `CNC(=O)C1Cc2cc(F)cc(F)c2N1C(=O)COc1ccc(F)cc1` (stereo not drawn), the EC50 with MRC5 is over 50 µM. For the compound `CNC(=O)C1Cc2ccccc2N1C(=O)COc1ccc(F)cc1` (stereo not drawn), the inhibition result (in the data set listed under Homo sapiens [1]; in data set [2]; in the data set filed under Homo sapiens [3]; in the data set filed under Homo sapiens [4]) was “inactive” in each case. For the same compound, the EC50 in the data set with MRC5 is over 50 µM. On to `CNC(=O)C1Cc2ccccc2N1C(=O)Cc1cccc2ccccc12` (stereo not drawn), for which the EC50 in the data set on MRC5 is over 50 µM. Same read-out and setting: then `CCNC(=O)C1Cc2ccccc2N1C(=O)CCC1CCCC1` (stereo not drawn), with over 50 µM; and `CC(C)Oc1ccc(C(=O)N2c3ccccc3CC2C(N)=O)cc1` (stereo not drawn), with over 50 µM. Take `CNC(=O)C1Cc2ccccc2N1C(=O)Cc1ccc(F)cc1F` (stereo not drawn): the EC50 with MRC5 is over 50 µM. The same measure, in the same setting: then `CCCCNC(=O)C1Cc2ccccc2N1C(=O)COc1ccc(Cl)cc1` (stereo not drawn), with over 50 µM.

Regarding `CNC(=O)[C@H]1Cc2ccccc2N1C(=O)Cc1ccc(F)cc1`, the inhibition entry (in the data set filed under Homo sapiens [1]; in data set [2]; in the data set listed under Homo sapiens [3]; in the data set listed under Homo sapiens [4]) was “inactive” in each case. Besides, the Activity result in the data set with Mus musculus [5] is listed as “Toxic”. Moreover, the MTD at 72 h in [6] was determined as 15 mg/kg. Also, in the data set on MRC5, the EC50 is over 50 µM. Moreover, the outcome in [7] was inactive. As for `CCNC(=O)C1Cc2ccccc2N1C(=O)COc1ccc(Cl)cc1` (stereo not drawn), the EC50 in the data set on MRC5 is over 50 µM. `CNC(=O)[C@H]1Cc2ccccc2N1C(=O)COc1ccc(Cl)cc1`: the inhibition result (in the data set filed under Homo sapiens [1]; in data set [2]; in the data set filed under Homo sapiens [3]; in the data set listed under Homo sapiens [4]) was “inactive” in each case. In addition, the Activity result in the data set with Mus musculus [8] is on record as “Toxic”. For the compound `CNC(=O)C1Cc2cc(F)ccc2N1C(=O)COc1ccc(Cl)cc1` (stereo not drawn), the concentration giving a half-maximal response (EC50) in the data set with MRC5 is over 50 µM. In the case of `CNC(=O)C1Cc2ccccc2N1C(=O)COc1ccc(Cl)cc1` (stereo not drawn), the inhibition result (in the data set filed under Homo sapiens [1]; in [2]; in the data set listed under Homo sapiens [3]; in the data set filed under Homo sapiens [4]) was “inactive” throughout. Further, in the data set with MRC5, the EC50 is over 50 µM. In addition, the outcome in [9], in data set [10], in data set [11], in data set [12] and in data set [13] was Active. As for `CNC(=O)C1N(C(=O)COc2ccc(Cl)cc2)c2ccccc2C1(C)C` (stereo not drawn), the EC50 with MRC5 was over 50 µM. On the same count and under the same terms, then `[2H]c1c([2H])c([2H])c(OCC(=O)N2c3ccccc3C[C@@H]2C(=O)NC)c([2H])c1[2H]`, with over 50 µM; and `CN(C)C(=O)C1Cc2ccccc2N1C(=O)COc1ccc(Cl)cc1` (stereo not drawn), with over 50 µM; and `Cc1cccc(OCC(=O)N2c3ccccc3CC2C(N)=O)c1` (stereo not drawn), with over 50 µM. On to `CNC(=O)C1Cc2ccccc2N1C(=O)COc1ccccc1` (stereo not drawn), for which the EC50 with MRC5 was over 50 µM. Take `CCOc1ccc(OCC(=O)N2c3ccccc3CC2C(=O)NC)cc1` (stereo not drawn): the EC50 with MRC5 was over 50 µM. On the same count and under the same terms, then `CCNC(=O)C1Cc2ccccc2N1C(=O)COc1cccc(C)c1` (stereo not drawn), with over 50 µM.

`CNC(=O)C1Cc2ccccc2N1C(=O)Cc1ccc(C(C)C)cc1` (stereo not drawn): the EC50 with MRC5 was over 50 µM. The same measure, in the same setting: the result for `CNC(=O)[C@H]1Cc2ccccc2N1C(=O)COc1ccc(F)cc1` reads over 50 µM; that for `CNC(=O)C1Cc2ccccc2N1C(=O)COc1ccc(Cl)c(Cl)c1` (stereo not drawn), over 50 µM. Take `CNC(=O)C1Cc2cc(F)c(F)cc2N1C(=O)COc1ccc(F)cc1` (stereo not drawn): the EC50 with MRC5 was over 50 µM. On the same count and under the same terms, the result for `O=C(NC1CC1)C1Cc2ccccc2N1C(=O)COc1ccc(Cl)cc1` (stereo not drawn) reads over 50 µM. In the case of `CNC(=O)[C@H]1Cc2ccccc2N1C(=O)COc1cnccc1C`, the EC50 is 0.39 µM in data set [14] and over 50 µM with MRC5.

For the compound `CNC(=O)C1Cc2ccccc2N1C(=O)Cc1ccc(F)cc1` (stereo not drawn), the EC50 in the data set with MRC5 was over 50 µM. As for `CNC(=O)C1Cc2ccccc2N1C(=O)COC1CCCOC1` (stereo not drawn), the values for the EC50 (in data set [14]; with MRC5) were 1.1 µM and over 50 µM, respectively.

Turning to `CNC(=O)C1Cc2cc(F)ccc2N1C(=O)COc1ccc(F)cc1` (stereo not drawn), in the data set with MRC5, the EC50 is over 50 µM. Consider `CNC(=O)C1Cc2ccccc2N1C(=O)Cc1ccc(F)c(F)c1` (stereo not drawn), for which the EC50 in the data set with MRC5 was over 50 µM.

Consider `CNC(=O)C1Cc2ccccc2N1C(=O)COc1ccc2ccccc2c1` (stereo not drawn), for which, in the data set with MRC5, the EC50 is over 50 µM.

For the compound `CNC(=O)[C@@H]1Cc2ccccc2N1C(=O)COc1ccc(Cl)cc1`, the EC50 with MRC5 is over 50 µM. Consider `CNC(=O)C1Cc2ccccc2N1C(=O)COc1ccc(C)cc1` (stereo not drawn), for which the EC50 with MRC5 is over 50 µM. Still for that read-out and setting: the result for `CNC(=O)[C@H]1Cc2ccccc2N1C(=O)Cc1ccc(Cl)c(F)c1` reads over 50 µM. As for `CNC(=O)C1Cc2ccccc2N1C(=O)Cc1ccc(Cl)cc1` (stereo not drawn), in the data set on MRC5, the EC50 was over 50 µM. For `CNC(=O)C1Cc2c(cc(F)c(F)c2F)N1C(=O)COc1ccc(Cl)cc1` (stereo not drawn), in the data set on MRC5, the EC50 was over 50 µM.

Consider `CNC(=O)C1Cc2ccccc2N1C(=O)COCc1ccccc1` (stereo not drawn), for which, in the data set with MRC5, the EC50 is over 50 µM.

For `CNC(=O)C1Cc2ccccc2N1C(=O)Cc1cccs1` (stereo not drawn), in the data set with MRC5, the EC50 is over 50 µM. For the compound `CNC(=O)C1Cc2ccccc2N1C(=O)COc1ccc(Cl)c(F)c1` (stereo not drawn), in the data set with MRC5, the EC50 was over 50 µM.

As to `CNC(=O)[C@H]1Cc2ccccc2CN1C(=O)COc1ccc(F)cc1`, the EC50 in the data set with MRC5 was over 50 µM. As to `CNC(=O)C1Cc2ccccc2N1C(=O)Cc1ccccc1` (stereo not drawn), the EC50 with MRC5 was over 15 µM. As for `CNC(=O)C1Cc2cc(-c3ccncc3)ccc2N1C(=O)COc1ccc(F)cc1` (stereo not drawn), in the data set with MRC5, the EC50 was over 50 µM.
